Data from the RNAGym collection of RNA variant scans (doi:10.1126/science.aae0568).
This sample holds only a part of the variants without activity.

B1: tRNA (parent)
chain: GUUCCGUUGGCGUAAUGGUAACGCGUCUCCCUCCUAAGGAGAAGACUGCGGGUUCGAGUCCCGUACGGAACG

Variants of: B1
Assay: yeast fitness relative to wild type (ratio to wild type); higher = fitter; tRNA-Arg(CCU), competitive growth, 37 C, YPD
How it was run: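 Variants of the tRNA-Arg(CCU) gene were chemically synthesised with a 3% per-site mutation rate across 69 sites and placed at the native genomic locus in Saccharomyces cerevisiae. Six parallel replicates of the pooled strains were competed in YPD at 37°C for 24 hours, and gene amplicons from the start and end populations were read by 100-nucleotide paired-end sequencing. Darwinian fitness relative to wild type was derived from changes in genotype frequencies. Genotypes required ≥ 100 starting reads, and estimates < 0.5 were set to 0.5.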
A15C A20G A21U C66G gave a yeast fitness of no more than 0.5.
With A14U C30G U32G the yeast fitness was no more than 0.5.
A15C G23A A42C G48A G50C showed a yeast fitness of no more than 0.5.
With A15C G56A G67A the yeast fitness was 0.61.
A15C C22A G25C U28A A36U A57C A65C G68C showed a yeast fitness of 0.568.
With A14U G23C C55G the yeast fitness was no more than 0.5.
For A15C C31A C34A G67C, the yeast fitness was no more than 0.5.
A15C G23C C60U A69G gave a yeast fitness of no more than 0.5.
Variant A14U U26A C62G has a yeast fitness of no more than 0.5.
A15C C29U C31U G67C showed a yeast fitness of 0.591.
In the case of A14U C46U G48C G63A G68A, the yeast fitness is reported as no more than 0.5.
Work on A14U G25A yielded a yeast fitness of 0.686.
Work on A14U C30G A40G C66U yielded a yeast fitness of no more than 0.5.
With A14U G25A C30G C62G the yeast fitness was no more than 0.5.
With A14U G17A G23C C29U C34G A45C U54G the yeast fitness was no more than 0.5.
With A15C G17C the yeast fitness was 0.62.
In the case of A15C A36G U47C C55A, the yeast fitness is reported as no more than 0.5.
With A14U C34G A37C A57C the yeast fitness was no more than 0.5.
With A15C C29U G68C the yeast fitness was no more than 0.5.
Variant A15C U16A A21G U26A C30U C61A A69U has a yeast fitness of 0.575.
Variant A15C G18A U19G G58C has a yeast fitness of no more than 0.5.
A15C C29U G39C A42U G50U G51C G63A A65U gave a yeast fitness of no more than 0.5.
A15C C30A gave a yeast fitness of 0.666.
Variant A15C C31A U35C A45U has a yeast fitness of no more than 0.5.
Work on A15C G52A A57U C60U A65G G68A yielded a yeast fitness of no more than 0.5.
For A15C A57C, the yeast fitness was no more than 0.5.
A15C A36U C46G G56A C60A C62G C66A showed a yeast fitness of no more than 0.5.
In the case of A15C U28A C34G A43U G63U U64C, the yeast fitness is reported as no more than 0.5.
A14U C62G showed a yeast fitness of 0.692.
A14U C24G U54G showed a yeast fitness of no more than 0.5.
Work on A15C C31A U59C G63A A69G yielded a yeast fitness of no more than 0.5.
In the case of A14U G23U G68C, the yeast fitness is reported as 0.514.
Variant A15C C33U U47G C49U G52C A70G has a yeast fitness of 0.585.
A15C C31G showed a yeast fitness of 0.632.
In the case of A15C C31G A40U, the yeast fitness is reported as 0.624.
Work on A14U C22G A57C G63C C66U yielded a yeast fitness of 0.578.
Work on A15C G67C yielded a yeast fitness of 0.684.
A14U G17C C24A C30G C62A A70U showed a yeast fitness of no more than 0.5.
In the case of A15C G25A A65C, the yeast fitness is reported as 0.711.
With A15C C55A the yeast fitness was 0.562.
In the case of A15C U28A C34G A43U G68C, the yeast fitness is reported as no more than 0.5.
For A15C C27U C30U U32G U35A A37C A57U, the yeast fitness was no more than 0.5.
In the case of A14U C34G C66U, the yeast fitness is reported as no more than 0.5.
In the case of A14U U28A U59C C60G, the yeast fitness is reported as no more than 0.5.
With A15C C22G A43C G52C the yeast fitness was no more than 0.5.
For A14U U16G U19A A42G, the yeast fitness was 0.512.
In the case of A15C A36U A65C, the yeast fitness is reported as 0.54.
Work on A15C A36U A69U yielded a yeast fitness of 0.509.
A14U U16G C33G G50A G58C G63C showed a yeast fitness of no more than 0.5.
Work on A14U G18A yielded a yeast fitness of no more than 0.5.
Variant A15C C49G C62U has a yeast fitness of 0.636.
For A14U U64C A65G, the yeast fitness was 0.567.
Work on A14U C31A C46U G48A C49U yielded a yeast fitness of no more than 0.5.
Variant A15C G51C C61U has a yeast fitness of no more than 0.5.
Variant A14U C49U has a yeast fitness of 0.629.
Variant A15C A36U has a yeast fitness of 0.633.
With A15C C22A C31A G38C G58C the yeast fitness was 0.542.
For A15C U19A U64A A65G G67U, the yeast fitness was no more than 0.5.
Variant A15C G39A U64C A65G has a yeast fitness of no more than 0.5.
Variant A15C U26A C31G U32A G63A has a yeast fitness of no more than 0.5.
In the case of A14U C30U C55G, the yeast fitness is reported as no more than 0.5.
With A14U C30U the yeast fitness was 0.558.
Work on A14U C30A yielded a yeast fitness of 0.565.
For A15C A21U C62U, the yeast fitness was 0.53.
Work on A15C U26C G56A C61U yielded a yeast fitness of no more than 0.5.
For A14U U28A G67C, the yeast fitness was no more than 0.5.
In the case of A14U U26A, the yeast fitness is reported as 0.694.
Variant A14U U16A C27G A40U A57U C66A has a yeast fitness of no more than 0.5.
In the case of A14U C31A C66A, the yeast fitness is reported as no more than 0.5.
A14U C33U A36U G41C showed a yeast fitness of no more than 0.5.
Work on A14U G17C A70G yielded a yeast fitness of no more than 0.5.
In the case of A15C A43G C46A G68A, the yeast fitness is reported as no more than 0.5.
A15C G38A C49A gave a yeast fitness of no more than 0.5.
In the case of A14U C29A C49A A69U, the yeast fitness is reported as no more than 0.5.
For A14U G23A C31U A43U, the yeast fitness was no more than 0.5.
With A15C G50A C55U C61G the yeast fitness was 0.804.
With A14U U19C C29U C30A A45C the yeast fitness was no more than 0.5.
Variant A14U U16G U19A A42G G52A has a yeast fitness of no more than 0.5.
Work on A14U U35A G52A C61G C66A yielded a yeast fitness of no more than 0.5.
A15C G52C gave a yeast fitness of 0.575.
Variant A14U G38C C46A has a yeast fitness of 0.551.
In the case of A14U U19A A21C G48C A70G, the yeast fitness is reported as 0.505.
A15C C34G C60U showed a yeast fitness of no more than 0.5.
With A14U C31U C34A A45U C49U the yeast fitness was no more than 0.5.
For A15C G25C C29U U35C A43U A69U, the yeast fitness was no more than 0.5.
With A14U U47A A69G the yeast fitness was 0.66.
Variant A14U C22A has a yeast fitness of 0.668.
Work on A15C A20G A70C yielded a yeast fitness of 0.6.
Variant A15C A43U G67A has a yeast fitness of 0.535.
Work on A15C G17A U54C C55G yielded a yeast fitness of no more than 0.5.
In the case of A15C C24A U53C, the yeast fitness is reported as no more than 0.5.
A14U U35C U53G gave a yeast fitness of 0.634.
With A15C C33U A36U C66U the yeast fitness was no more than 0.5.
Variant A15C C29U G39C A42U G48C G50U G51C A65U has a yeast fitness of no more than 0.5.
Work on A15C U32A A65C yielded a yeast fitness of no more than 0.5.
Work on A15C C27U G63A yielded a yeast fitness of no more than 0.5.
With A14U C62U C66G the yeast fitness was no more than 0.5.
For A14U G44C G50A, the yeast fitness was no more than 0.5.
A15C C29G C30G U47C showed a yeast fitness of no more than 0.5.
For A14U G17A A43C C46U, the yeast fitness was no more than 0.5.
For A15C G44A U53C U64C, the yeast fitness was no more than 0.5.
In the case of A15C C34G A37U C46G A69U, the yeast fitness is reported as no more than 0.5.
Variant A14U U26C A57U has a yeast fitness of no more than 0.5.
In the case of A15C G48A U64G, the yeast fitness is reported as 0.593.
A14U G23C C29G G51A G56C gave a yeast fitness of no more than 0.5.
With A15C A21U G39A the yeast fitness was no more than 0.5.
A15C G18A C24G C55A gave a yeast fitness of no more than 0.5.
In the case of A14U G25A U35A G39U A65G, the yeast fitness is reported as no more than 0.5.
A15C C27A showed a yeast fitness of 0.554.
For A15C G17A G18A A36C, the yeast fitness was no more than 0.5.
Work on A14U G23U C61G yielded a yeast fitness of no more than 0.5.
A15C C30A G48C G56C gave a yeast fitness of no more than 0.5.
For A15C G23C C60U, the yeast fitness was no more than 0.5.
Variant A14U U16A U26G C29G G67C has a yeast fitness of no more than 0.5.
Work on A14U U19A A21C G48C G63A A70G yielded a yeast fitness of no more than 0.5.
A14U G17C C30G G41C A42C U47C G50A C62A gave a yeast fitness of no more than 0.5.
Work on A14U U59A yielded a yeast fitness of 0.583.
With A14U G18A C30A the yeast fitness was no more than 0.5.
For A15C G17A A57C, the yeast fitness was 0.527.
A15C G25C C29U U35C A43U G67C gave a yeast fitness of no more than 0.5.
In the case of A14U C27U C55G, the yeast fitness is reported as 0.517.
For A15C U16A A21G U26A C30U, the yeast fitness was no more than 0.5.
A15C G39A A65G gave a yeast fitness of 0.517.
A14U C24G A57C showed a yeast fitness of no more than 0.5.
A15C G17C C31G G50C C62G A70C showed a yeast fitness of no more than 0.5.
For A14U C34G C49G C66U, the yeast fitness was no more than 0.5.
Variant A14U A70U has a yeast fitness of 0.713.
In the case of A15C C22A, the yeast fitness is reported as 0.697.
For A14U G39A, the yeast fitness was 0.671.
For A15C G39A A57G C66U, the yeast fitness was no more than 0.5.
Work on A14U C29U A37U C49A G67A yielded a yeast fitness of no more than 0.5.
Variant A14U C30A A43U C49U has a yeast fitness of 0.545.
A15C U28C G48C gave a yeast fitness of no more than 0.5.
A15C C31U C62G U64G A65G G67C showed a yeast fitness of no more than 0.5.
Work on A15C C24U C66U yielded a yeast fitness of no more than 0.5.
With A15C A20U C31G C62A the yeast fitness was no more than 0.5.
For A14U G52C, the yeast fitness was no more than 0.5.
Variant A14U G52A G68C has a yeast fitness of no more than 0.5.
Variant A14U C30U C62A has a yeast fitness of no more than 0.5.
With A15C A36U G39A the yeast fitness was no more than 0.5.
Variant A14U C49A G68A has a yeast fitness of no more than 0.5.
A14U C30A A43U showed a yeast fitness of no more than 0.5.
Work on A14U U16A G25A A37G yielded a yeast fitness of no more than 0.5.
With A15C G58A G68A the yeast fitness was 0.611.
A14U U19A A36C gave a yeast fitness of no more than 0.5.
In the case of A14U U26A G58C, the yeast fitness is reported as no more than 0.5.
With A14U G41C the yeast fitness was 0.565.
Work on A15C A20G A65G yielded a yeast fitness of no more than 0.5.
In the case of A15C A36U A42G U59C C60A, the yeast fitness is reported as no more than 0.5.
With A15C C27U U28A A40U the yeast fitness was no more than 0.5.
In the case of A14U U26G G56A A65G C66U, the yeast fitness is reported as no more than 0.5.
A14U U53C showed a yeast fitness of 0.613.
With A15C C46U G51A C66A the yeast fitness was no more than 0.5.
With A15C G17A G38C C62U the yeast fitness was no more than 0.5.
Work on A14U U16A C22U C24A G67A A69C yielded a yeast fitness of 0.67.
With A15C A70C the yeast fitness was 0.751.
Work on A15C C30A C34A A42C G56A A57U yielded a yeast fitness of no more than 0.5.
Variant A15C G39A G67A has a yeast fitness of no more than 0.5.
In the case of A15C G50A C60G U64G, the yeast fitness is reported as no more than 0.5.
A15C C27U C62U gave a yeast fitness of no more than 0.5.
A14U U26G C49G gave a yeast fitness of no more than 0.5.
Work on A14U C60G A70C yielded a yeast fitness of no more than 0.5.
In the case of A15C A21G C22U C49U U53C, the yeast fitness is reported as no more than 0.5.
For A15C A40U, the yeast fitness was 0.833.
With A15C G25A U28A the yeast fitness was no more than 0.5.
A15C U28C G48C G68U A69U showed a yeast fitness of no more than 0.5.
With A15C A20C G39C A69C the yeast fitness was no more than 0.5.
